Test results taken from ChEMBL document CHEMBL4007422 (J Med Chem, 2017).
pIC50, pKi: −log10 of the molar value. Activity calls are given as the source filed them. No cut-off for these calls is given here.

Key:
[1] = (§1) AUC (0 to t) in Wistar rat at 10 mg/kg, po by LC-MS/MS analysis; type: ADME, organism-based; details: Wistar, in vivo
Cytochrome P450 3A4 = Cytochrome P450 3A4 (Homo sapiens, UniProt P08684)
[2] = biological target: T1, 5-hydroxytryptamine receptor 1A (Homo sapiens) (UniProt P08908); experiment: Displacement of [3H]-8-OH-DPAT from recombinant human 5-HT1A receptor expressed in HEK293 EBNA cell membranes after 120 mins by microbeta scintillation counting analysis
T1 sequence (whole entry): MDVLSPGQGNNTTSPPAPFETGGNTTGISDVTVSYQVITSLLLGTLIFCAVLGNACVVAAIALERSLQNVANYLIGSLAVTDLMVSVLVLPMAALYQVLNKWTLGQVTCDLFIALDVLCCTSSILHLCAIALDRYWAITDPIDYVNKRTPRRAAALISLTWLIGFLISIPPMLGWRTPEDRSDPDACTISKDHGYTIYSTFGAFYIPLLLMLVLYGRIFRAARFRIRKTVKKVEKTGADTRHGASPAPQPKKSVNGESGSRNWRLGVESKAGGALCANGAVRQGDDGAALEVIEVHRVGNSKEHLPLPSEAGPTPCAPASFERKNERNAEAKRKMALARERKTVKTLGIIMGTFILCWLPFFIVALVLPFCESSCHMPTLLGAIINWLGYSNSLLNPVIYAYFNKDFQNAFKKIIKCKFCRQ

[3] = biological target: 5-hydroxytryptamine receptor 7 (Rattus norvegicus) (UniProt P32305); experiment: Binding affinity to recombinant rat 5-HT7 receptor expressed in CHOK1 cells assessed as inhibition of 5-HT stimulated cAMP accumulation after 4 hrs by luciferase reporter gene assay; type: cell-based
[4] = Half life in Wistar rat at 10 mg/kg, iv by LC-MS/MS analysis; type: ADME, organism-based; details: in vivo
[5] = Clearance in Wistar rat at 10 mg/kg, iv by LC-MS/MS analysis; type: ADME, organism-based; details: in vivo
Cytochrome P450 2D6 = Cytochrome P450 2D6 (Homo sapiens, UniProt P10635); experiment: Inhibition of CYP2D6 in human liver microsomes in presence of NADPH by LC-MS/MS analysis
[6] = Apparent volume of distribution in Wistar rat at 10 mg/kg, iv by LC-MS/MS analysis; type: ADME, organism-based; details: in vivo, read-out: Vz
[7] = Ratio of drug uptake in Wistar rat brain to plasma at 10 mg/kg, po by LC-MS/MS analysis; type: ADME, organism-based; details: read-out: BPR
[8] = biological target: 5-hydroxytryptamine receptor 4 (Homo sapiens) (UniProt Q13639); experiment: Displacement of [3H]-GR113808 from recombinant human 5-HT4B receptor expressed in Chem1 cell membranes after 120 mins by microbeta scintillation counting analysis
[9] = Cmax in Wistar rat at 10 mg/kg, po by LC-MS/MS analysis; type: ADME, organism-based; parameters: dose 10 mg/kg, route oral; details: in vivo
[10] = biological target: 5-hydroxytryptamine receptor 2A (Homo sapiens) (UniProt P28223); experiment: Displacement of [3H]-Ketanserine from recombinant human 5-HT2A receptor expressed in CHOK1 cell membranes after 60 mins by microbeta scintillation counting analysis
[11] = biological target: T2, 5-hydroxytryptamine receptor 2C (Homo sapiens) (UniProt P28335); experiment: Displacement of [3H]-Mesulergine from recombinant human 5-HT2C receptor expressed in HEK293 cell membranes after 180 mins by microbeta scintillation counting analysis
T2 sequence (whole entry): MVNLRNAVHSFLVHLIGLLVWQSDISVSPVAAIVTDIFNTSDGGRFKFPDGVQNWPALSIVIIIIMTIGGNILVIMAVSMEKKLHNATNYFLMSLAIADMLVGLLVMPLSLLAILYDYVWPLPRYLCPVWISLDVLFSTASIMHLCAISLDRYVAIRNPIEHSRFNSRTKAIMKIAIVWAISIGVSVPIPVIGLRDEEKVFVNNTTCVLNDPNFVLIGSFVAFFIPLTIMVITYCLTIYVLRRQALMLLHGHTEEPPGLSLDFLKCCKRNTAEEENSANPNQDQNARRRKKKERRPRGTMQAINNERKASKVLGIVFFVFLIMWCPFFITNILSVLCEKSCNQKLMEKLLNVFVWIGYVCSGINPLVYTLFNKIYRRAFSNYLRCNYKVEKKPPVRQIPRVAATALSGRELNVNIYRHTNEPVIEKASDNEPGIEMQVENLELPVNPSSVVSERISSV

Rattus norvegicus [12] = experiment: Reversal of time-induced amnesia in Wistar rat at 10 mg/kg, po administered 60 mins prior to testing measured for 3 mins by object recognition test; type: functional, organism-based
Outline: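 Time-induced object recognition task in rats. Oral dosing at 1, 3 and 10 mg/kg given 60 min before the test; vehicle water for injection 1 mL/kg p.o.; n = 7−12/group. Exploration of novel versus familiar object compared by paired t-test.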

[13] = (§2) Oral bioavailability in Wistar rat at 10 mg/kg by LC-MS/MS analysis; type: ADME, organism-based; details: Wistar, in vivo
[14] = biological target: T3, 5-hydroxytryptamine receptor 6 (Homo sapiens, UniProt P50406); experiment: Antagonist activity at recombinant human 5-HT6 receptor expressed in CHO cells assessed as inhibition of 5-HT stimulated cAMP accumulation after 4 hrs by luciferase reporter gene assay relative to control; type: functional, cell-based
Outline: (§3)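 Stable CHO line expressing recombinant human 5-HT6 receptor with a pCRE-luciferase reporter, a nonradioactive cell-based format. Output is Kb (nM), the mean of duplicate experiments, with Imax (%) also reported.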

[15] = biological target: T3, 5-hydroxytryptamine receptor 6; experiment: Antagonist activity at recombinant human 5-HT6 receptor expressed in CHO cells assessed as inhibition of 5-HT stimulated cAMP accumulation after 4 hrs by luciferase reporter gene assay; type: functional, cell-based; outline: as §3
[16] = biological target: T3, 5-hydroxytryptamine receptor 6; experiment: Displacement of [3H]-LSD from recombinant human 5-HT6 receptor expressed in HEK293 cells after 60 mins; type: cell-based
Rattus norvegicus [17] = experiment: Increase in acetylcholine level in Wistar rat ventral hippocampus at 1 mg/kg, sc after 4 hrs in presence of 1 mg/kg of donepezil administered sc by LC-MS/MS based microdialysis method relative to control; type: functional
Rattus norvegicus [18] = experiment: Reversal of time-induced amnesia in Wistar rat at 1 to 3 mg/kg, sc administered 60 mins prior to testing measured for 3 mins by object recognition test; type: functional, organism-based
Rattus norvegicus [19] = experiment: as §1; type: ADME, organism-based; details: in vivo
Rattus norvegicus [20] = experiment: as §2; type: ADME, organism-based; details: in vivo

T3 sequence (P50406 whole entry): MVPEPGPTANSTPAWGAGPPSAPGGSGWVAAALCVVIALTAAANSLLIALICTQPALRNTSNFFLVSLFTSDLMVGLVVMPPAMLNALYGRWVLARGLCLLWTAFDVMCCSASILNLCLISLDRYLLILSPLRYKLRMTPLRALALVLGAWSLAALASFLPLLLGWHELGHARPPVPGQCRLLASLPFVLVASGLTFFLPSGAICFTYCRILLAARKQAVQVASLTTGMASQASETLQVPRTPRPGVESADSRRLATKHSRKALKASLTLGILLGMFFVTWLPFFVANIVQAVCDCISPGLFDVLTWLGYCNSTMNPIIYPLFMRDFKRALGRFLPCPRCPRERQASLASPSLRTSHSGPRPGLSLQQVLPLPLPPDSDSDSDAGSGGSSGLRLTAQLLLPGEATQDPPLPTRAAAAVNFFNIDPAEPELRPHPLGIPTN
Sequence of 5-hydroxytryptamine receptor 2A (Homo sapiens) (P28223 whole entry): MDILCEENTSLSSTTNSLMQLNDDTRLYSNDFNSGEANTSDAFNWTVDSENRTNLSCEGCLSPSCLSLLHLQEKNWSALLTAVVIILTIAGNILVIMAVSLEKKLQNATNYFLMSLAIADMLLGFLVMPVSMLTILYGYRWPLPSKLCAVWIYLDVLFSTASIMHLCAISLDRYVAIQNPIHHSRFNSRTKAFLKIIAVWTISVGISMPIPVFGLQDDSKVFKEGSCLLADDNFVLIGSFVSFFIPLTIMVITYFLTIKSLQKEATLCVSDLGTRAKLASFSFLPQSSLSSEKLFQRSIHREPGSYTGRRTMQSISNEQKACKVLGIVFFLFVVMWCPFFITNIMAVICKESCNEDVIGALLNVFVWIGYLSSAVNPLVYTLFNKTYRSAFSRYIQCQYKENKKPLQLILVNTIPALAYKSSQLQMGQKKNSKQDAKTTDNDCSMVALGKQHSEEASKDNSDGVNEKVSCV
Sequence of Cytochrome P450 2D6 (P10635 whole entry): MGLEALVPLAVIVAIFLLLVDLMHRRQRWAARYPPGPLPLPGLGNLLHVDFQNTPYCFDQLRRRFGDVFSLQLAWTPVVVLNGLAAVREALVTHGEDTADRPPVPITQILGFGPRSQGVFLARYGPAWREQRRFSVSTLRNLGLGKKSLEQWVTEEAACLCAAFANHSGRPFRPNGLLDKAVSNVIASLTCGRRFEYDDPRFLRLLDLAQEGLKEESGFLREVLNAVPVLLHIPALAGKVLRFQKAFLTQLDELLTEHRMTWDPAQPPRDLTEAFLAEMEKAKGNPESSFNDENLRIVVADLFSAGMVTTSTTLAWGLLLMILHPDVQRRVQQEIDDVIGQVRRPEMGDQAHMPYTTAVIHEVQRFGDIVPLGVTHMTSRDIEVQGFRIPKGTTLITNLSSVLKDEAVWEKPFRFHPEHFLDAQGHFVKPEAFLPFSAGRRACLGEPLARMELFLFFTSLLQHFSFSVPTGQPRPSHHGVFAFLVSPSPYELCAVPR
Sequence of 5-hydroxytryptamine receptor 7 (Rattus norvegicus) (P32305 whole entry): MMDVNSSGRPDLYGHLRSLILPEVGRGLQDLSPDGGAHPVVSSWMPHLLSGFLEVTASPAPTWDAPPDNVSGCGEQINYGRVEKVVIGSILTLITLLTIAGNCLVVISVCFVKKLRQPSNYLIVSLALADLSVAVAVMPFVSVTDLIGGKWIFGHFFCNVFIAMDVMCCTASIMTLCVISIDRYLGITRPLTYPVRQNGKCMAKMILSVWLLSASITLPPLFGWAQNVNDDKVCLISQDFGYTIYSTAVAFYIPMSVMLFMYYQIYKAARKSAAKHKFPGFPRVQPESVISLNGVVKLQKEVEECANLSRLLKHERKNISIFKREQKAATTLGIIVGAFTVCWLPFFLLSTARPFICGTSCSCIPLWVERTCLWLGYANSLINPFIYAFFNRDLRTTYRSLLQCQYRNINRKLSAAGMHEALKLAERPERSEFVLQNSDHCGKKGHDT
Sequence of 5-hydroxytryptamine receptor 4 (Homo sapiens) (Q13639 whole entry): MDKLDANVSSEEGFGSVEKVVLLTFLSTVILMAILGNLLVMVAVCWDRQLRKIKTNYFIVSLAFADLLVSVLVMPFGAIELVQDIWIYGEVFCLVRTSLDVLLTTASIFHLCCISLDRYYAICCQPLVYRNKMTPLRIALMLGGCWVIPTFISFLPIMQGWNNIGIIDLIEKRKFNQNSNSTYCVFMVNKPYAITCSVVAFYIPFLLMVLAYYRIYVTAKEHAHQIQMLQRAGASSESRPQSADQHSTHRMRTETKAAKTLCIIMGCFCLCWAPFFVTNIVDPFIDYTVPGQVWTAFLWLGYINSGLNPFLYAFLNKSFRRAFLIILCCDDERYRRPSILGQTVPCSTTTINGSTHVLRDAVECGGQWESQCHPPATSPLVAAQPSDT
Sequence of Cytochrome P450 3A4 (P08684 whole entry): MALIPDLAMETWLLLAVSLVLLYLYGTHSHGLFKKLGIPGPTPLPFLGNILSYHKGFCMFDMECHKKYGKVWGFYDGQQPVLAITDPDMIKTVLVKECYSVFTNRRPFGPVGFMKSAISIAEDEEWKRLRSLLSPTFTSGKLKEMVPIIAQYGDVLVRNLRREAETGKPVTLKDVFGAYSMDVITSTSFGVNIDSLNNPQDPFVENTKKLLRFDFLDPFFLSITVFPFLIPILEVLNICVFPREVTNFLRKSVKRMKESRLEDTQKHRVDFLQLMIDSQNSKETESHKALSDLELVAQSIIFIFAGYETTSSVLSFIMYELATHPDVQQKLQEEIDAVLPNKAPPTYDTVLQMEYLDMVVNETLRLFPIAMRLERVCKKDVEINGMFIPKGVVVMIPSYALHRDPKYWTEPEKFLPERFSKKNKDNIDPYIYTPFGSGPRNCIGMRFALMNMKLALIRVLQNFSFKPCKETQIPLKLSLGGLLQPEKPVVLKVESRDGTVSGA

## CN1CCN(Cc2cn(S(=O)(=O)c3ccccc3)c3ccccc23)CC1.Cl.Cl
[1]
  AUC(0-t): 2220 ng·h/mL
Cytochrome P450 3A4
  pIC50: < 5.00
[2]
  Activity: inactive
[3]
  Activity: inactive
[4]
  half-life: 0.89 h
[5]
  clearance: 14.9 mL/min/kg
Cytochrome P450 2D6
  pIC50: < 5.00
[6]
  Vd: 1.2 L/kg
[7]
  Kp: 0.82
[8]
  Activity: inactive
[9]
  Cmax: 1220 ng/mL
[10]
  Activity: Active
[11]
  Activity: inactive
Rattus norvegicus [12]
  Activity: Active
[13]
  bioavailability: 21.4%

## COc1cccc2c1c(CN1CCN(C)CC1)cn2S(=O)(=O)c1ccc(C(C)C)cc1.Cl.Cl
[1]
  AUC(0-t): 138 ng·h/mL
[14]
  Imax: 98%
[2]
  Activity: inactive
[15]
  Kb: 9.8 nM
[3]
  Activity: inactive
[4]
  half-life: 2.12 h
[5]
  clearance: 65 mL/min/kg
Cytochrome P450 2D6
  pIC50: 5.01
[6]
  Vd: 6.1 L/kg
[8]
  Activity: inactive
[16]
  pKi: 7.94
[9]
  Cmax: 45.6 ng/mL
[10]
  Activity: Active
[11]
  Activity: inactive
[13]
  bioavailability: 10.7%

## CN1CCN(Cc2cn(S(=O)(=O)c3ccc(F)cc3)c3ccccc23)CC1
[1]
  AUC(0-t): 221 ng·h/mL
[14]
  Imax: 98%
[2]
  Activity: inactive
[15]
  Kb: 12.3 nM
[3]
  Activity: inactive
[4]
  half-life: 1.5 h
[5]
  clearance: 75 mL/min/kg
[6]
  Vd: 6.3 L/kg
[8]
  Activity: inactive
[16]
  pKi: 8.06
[9]
  Cmax: 125 ng/mL
[10]
  Activity: Active
[11]
  Activity: inactive
[13]
  bioavailability: 17.5%

## CC12CC3CC(C)(C1)CC(N)(C3)C2 [MEMANTINE]
Rattus norvegicus [17]
  Activity: 1203%

## COc1ccc2c(c1)c(CN1CCN(C)CC1)cn2S(=O)(=O)c1ccc(C(C)C)cc1.CS(=O)(=O)O.CS(=O)(=O)O
[1]
  AUC(0-t): 151 ng·h/mL
Cytochrome P450 3A4
  pIC50: 5.73
[2]
  Activity: inactive
[3]
  Activity: inactive
[4]
  half-life: 1.12 h
[5]
  clearance: 54 mL/min/kg
Cytochrome P450 2D6
  pIC50: 4.48
[6]
  Vd: 5.3 L/kg
[8]
  Activity: inactive
[9]
  Cmax: 56.4 ng/mL
[10]
  Activity: Active
[11]
  Activity: inactive
[13]
  bioavailability: 4.9%

## CC(C)c1ccc(S(=O)(=O)n2cc(CN3CCN(C)CC3)c3cc(F)ccc32)cc1.Cl.Cl
[1]
  AUC(0-t): 7740 ng·h/mL
[14]
  Imax: 99%
Cytochrome P450 3A4
  pIC50: 5.85
[2]
  Activity: inactive
[15]
  Kb: 14 nM
[3]
  Activity: inactive
[4]
  half-life: 1.93 h
[5]
  clearance: 19.5 mL/min/kg
Cytochrome P450 2D6
  pIC50: 5.11
[6]
  Vd: 3.2 L/kg
[7]
  Kp: 0.95
[8]
  Activity: inactive
[16]
  pKi: 8.40
[9]
  Cmax: 1900 ng/mL
[10]
  Activity: Active
[11]
  Activity: inactive
Rattus norvegicus [12]
  Activity: Active
[13]
  bioavailability: 91.4%

## CN(C)CCCOc1ccc2[nH]nc(S(=O)(=O)c3cccc4ccccc34)c2c1
Rattus norvegicus [18]
  Activity: Active

## COc1ccc2c(c1)c(CN1CCCN(C)CC1)cn2S(=O)(=O)c1ccc(C(C)C)cc1.Cl.Cl
Rattus norvegicus [19]
  AUCt: 157 ng·h/mL
Cytochrome P450 3A4
  pIC50: 5.66
[2]
  Activity: inactive
[3]
  Activity: inactive
[4]
  half-life: 5.7 h
Cytochrome P450 2D6
  pIC50: 5.72
[6]
  Vd: 49.5 L/kg
[8]
  Activity: inactive
[9]
  Cmax: 22 ng/mL
[10]
  Activity: Active
[11]
  Activity: inactive
Rattus norvegicus [20]
  F: 4%

## CC(C)Oc1ccc2c(c1)c(CN1CCN(C)CC1)cn2S(=O)(=O)c1ccccc1Br
[16]
  pKi: 7.44

## COc1ccc2c(c1)c(CN1CCNCC1)cn2S(=O)(=O)c1ccc(C(C)C)cc1
[16]
  pKi: 8.24

## COc1cccc2c1c(CN1CCN(C)CC1)cn2S(=O)(=O)c1ccccc1Br
[16]
  pKi: 7.84

## CN1CCN(Cc2cn(S(=O)(=O)c3cccc(F)c3)c3ccccc23)CC1
[16]
  pKi: 7.24

## CCN1CCN(Cc2cn(S(=O)(=O)c3ccc(C(C)C)cc3)c3ccc(OC)cc23)CC1
[16]
  pKi: 8.77

## CN1CCN(Cc2cn(S(=O)(=O)c3ccc(F)cc3)c3ccc(Cl)cc23)CC1
[16]
  pKi: 7.76

## CN1CCN(Cc2cn(S(=O)(=O)c3ccc(Br)cc3)c3ccc(F)cc23)CC1
[16]
  pKi: 8.04

## CC(C)c1ccc(S(=O)(=O)n2cc(CN3CCN(C)CC3)c3ccccc32)cc1
[16]
  pKi: 8.22

## CN1CCN(Cc2cn(S(=O)(=O)c3ccc(F)cc3)c3ccc(Br)cc23)CC1
[16]
  pKi: 7.77

## Cc1c(CN2CCN(C)CC2)c2ccccc2n1S(=O)(=O)c1ccc(F)cc1
[16]
  pKi: 7.25

## O=S(=O)(c1ccccc1Br)n1cc(CN2CCN(Cc3ccccc3)CC2)c2ccccc21
[16]
  pKi: 6.88

## COc1ccc2c(c1)c(CN1CCN(C)CC1)cn2S(=O)(=O)c1ccc(F)cc1.CS(=O)(=O)O.CS(=O)(=O)O
[1]
  AUC(0-t): 249 ng·h/mL
Cytochrome P450 3A4
  pIC50: 5.77
[2]
  Activity: inactive
[3]
  Activity: inactive
[4]
  half-life: 2.52 h
[5]
  clearance: 92 mL/min/kg
Cytochrome P450 2D6
  pIC50: 4.90
[6]
  Vd: 19.2 L/kg
[8]
  Activity: inactive
[9]
  Cmax: 55 ng/mL
[11]
  Activity: inactive
[13]
  bioavailability: 13.5%

## COc1ccc2c(c1)c(CN1CCN(C)CC1)c(Cl)n2S(=O)(=O)c1ccc(C(C)C)cc1
[16]
  pKi: 7.53

## CCN1CCN(Cc2cn(S(=O)(=O)c3ccccc3Br)c3ccc(OC)cc23)CC1
[16]
  pKi: 8.17

## COc1ccc(OC)c(S(=O)(=O)n2cc(CN3CCN(C)CC3)c3ccccc32)c1
[16]
  pKi: 7.04

## CN1CCN(Cc2cn(S(=O)(=O)c3ccccc3Br)c3cccc(Cl)c23)CC1
[16]
  pKi: 7.63

## CN1CCN(Cc2cn(S(=O)(=O)c3c(F)cccc3F)c3ccccc23)CC1
[16]
  pKi: 7.19

## CN1CCN(Cc2c[nH]c3ccccc23)CC1
[16]
  pKi: 6.32

## CN1CCN(Cc2cn(C(=O)c3ccccc3Br)c3ccc(F)cc23)CC1
[16]
  pKi: 6.49

## CN1CCN(Cc2cn(S(=O)(=O)c3ccccc3Br)c3ccc(F)cc23)CC1
[16]
  pKi: 7.92

## CC(C)c1ccc(S(=O)(=O)n2cc(CN3CCN(C)CC3)c3c(Cl)cccc32)cc1
[16]
  pKi: 8.04
